Calls of active or inactive are those of the source. No cut-off for these calls is given here.
Experiments:
Heme oxygenase 1 = biological target: T1, Heme oxygenase 1 (Rattus norvegicus, UniProt P06762); test: Inhibition of heme oxygenase 1 in Sprague-Dawley rat spleen microsomal fraction assessed as decrease in bilirubin formation using hemin as substrate after 60 mins by spectrophotometric method
T1 sequence (P06762 whole entry): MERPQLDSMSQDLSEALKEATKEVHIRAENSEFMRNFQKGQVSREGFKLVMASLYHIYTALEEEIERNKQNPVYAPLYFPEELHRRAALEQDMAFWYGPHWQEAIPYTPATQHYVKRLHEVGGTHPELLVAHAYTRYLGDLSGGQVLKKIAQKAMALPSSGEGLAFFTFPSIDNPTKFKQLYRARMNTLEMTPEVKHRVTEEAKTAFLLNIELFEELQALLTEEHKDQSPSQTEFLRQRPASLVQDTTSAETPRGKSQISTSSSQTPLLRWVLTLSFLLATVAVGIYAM

K562 = test: Cytotoxicity against imatinib-sensitive human K562 cells assessed as decrease in cell viability after 24 hrs by XTT assay; assay type: functional, cell-based; conditions: K562, 24 h
Summary of the method: (§1)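 K562R (imatinib-resistant) or K562S cells seeded at 1×10^4/well in phenol red-free RPMI, left 24 h, then exposed 24 h to various concentrations. XTT reagent added, 2 h incubation, absorbance at 450 nm; IC50 reported. Mean ± SD, four experiments in triplicate.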

K-562R [1] = test: Cytotoxicity against human K562R cells assessed as decrease in cell viability after 24 hrs by XTT assay; assay type: functional, cell-based
Summary of the method: as §1

[2] = biological target: T2, Heme oxygenase 1 (Homo sapiens) (UniProt P09601); test: Inhibition of heme oxygenase 1 in human K562R cell lysates assessed as decrease in bilirubin formation at 10 uM after 60 mins by spectrophotometric method
T2 sequence (whole entry): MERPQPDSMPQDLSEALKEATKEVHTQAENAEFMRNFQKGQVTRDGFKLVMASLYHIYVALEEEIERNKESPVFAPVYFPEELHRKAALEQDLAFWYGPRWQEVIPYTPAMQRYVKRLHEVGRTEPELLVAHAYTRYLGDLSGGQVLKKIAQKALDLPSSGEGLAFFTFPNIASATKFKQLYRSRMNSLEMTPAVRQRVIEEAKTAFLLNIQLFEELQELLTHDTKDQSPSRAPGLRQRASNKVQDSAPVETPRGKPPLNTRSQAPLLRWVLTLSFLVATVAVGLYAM
Summary of the method: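 Intact K562R cells treated 24 h at 10 μM, then lysate (1 mg/mL) assayed. Mix: 20 mM Tris-HCl pH 7.4, liver biliverdin reductase 0.5–2 mg/mL, 1 mM NADPH, G6P/G6PDH, 25 μM hemin. 60 min at 37 °C in the dark, chloroform extraction, bilirubin by OD 464–530 nm. Mean ± SD, four experiments in triplicate.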

K-562R [3] = test: Induction of ROS production in human K562R cells at 10 uM by DCFH-DA dye based spectrofluorometric method; assay type: functional, cell-based
Summary of the method: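 K562R cells (RPMI-1640, 10% FBS, 37 °C, 5% CO2) treated 24 h at 10 μM, then probed with DCFH-DA. DCF fluorescence read at excitation 488 nm, emission 525 nm, normalized to total protein (F.I./mg protein). Mean ± SD, four experiments in triplicate.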

K-562R [4] = test: Induction of apoptosis in human K562R cells assessed as early apoptotic cells at 10 uM by Annexin V staining-based flow cytometry (reference value: 8.51%); assay type: functional
K-562R [5] = test: Induction of apoptosis in human K562R cells assessed as viable cells at 10 uM by Annexin V staining-based flow cytometry (reference value: 81.13%); assay type: functional; conditions: read-out: Activity
K-562R [6] = test: Induction of apoptosis in human K562R cells assessed as late apoptotic cells at 10 uM by Annexin V staining-based flow cytometry (reference value: 9.49%); assay type: functional
Lymphocyte = test: Cytotoxicity against human lymphocytes assessed as decrease in cell viability at 10 uM after 24 hrs by XTT assay; assay type: cell-based
Summary of the method: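 Lymphocytes from healthy volunteers isolated on Ficoll–Paque, grown in RPMI-1640 with 10% FBS and 1% penicillin/streptomycin at 37 °C, 5% CO2, and treated 24 h at 10 μM.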

[7] = biological target: Bcr/Abl fusion protein (Homo sapiens) (UniProt P00519+P11274); test: Inhibition of BCR-ABL in human K562R cells assessed as decrease in CrKL phosphorylation at 10 uM by immuno blot analysis; assay type: cell-based
Chain of Bcr/Abl fusion protein (Homo sapiens) (P00519 whole entry, looked up, the tested form may be a part): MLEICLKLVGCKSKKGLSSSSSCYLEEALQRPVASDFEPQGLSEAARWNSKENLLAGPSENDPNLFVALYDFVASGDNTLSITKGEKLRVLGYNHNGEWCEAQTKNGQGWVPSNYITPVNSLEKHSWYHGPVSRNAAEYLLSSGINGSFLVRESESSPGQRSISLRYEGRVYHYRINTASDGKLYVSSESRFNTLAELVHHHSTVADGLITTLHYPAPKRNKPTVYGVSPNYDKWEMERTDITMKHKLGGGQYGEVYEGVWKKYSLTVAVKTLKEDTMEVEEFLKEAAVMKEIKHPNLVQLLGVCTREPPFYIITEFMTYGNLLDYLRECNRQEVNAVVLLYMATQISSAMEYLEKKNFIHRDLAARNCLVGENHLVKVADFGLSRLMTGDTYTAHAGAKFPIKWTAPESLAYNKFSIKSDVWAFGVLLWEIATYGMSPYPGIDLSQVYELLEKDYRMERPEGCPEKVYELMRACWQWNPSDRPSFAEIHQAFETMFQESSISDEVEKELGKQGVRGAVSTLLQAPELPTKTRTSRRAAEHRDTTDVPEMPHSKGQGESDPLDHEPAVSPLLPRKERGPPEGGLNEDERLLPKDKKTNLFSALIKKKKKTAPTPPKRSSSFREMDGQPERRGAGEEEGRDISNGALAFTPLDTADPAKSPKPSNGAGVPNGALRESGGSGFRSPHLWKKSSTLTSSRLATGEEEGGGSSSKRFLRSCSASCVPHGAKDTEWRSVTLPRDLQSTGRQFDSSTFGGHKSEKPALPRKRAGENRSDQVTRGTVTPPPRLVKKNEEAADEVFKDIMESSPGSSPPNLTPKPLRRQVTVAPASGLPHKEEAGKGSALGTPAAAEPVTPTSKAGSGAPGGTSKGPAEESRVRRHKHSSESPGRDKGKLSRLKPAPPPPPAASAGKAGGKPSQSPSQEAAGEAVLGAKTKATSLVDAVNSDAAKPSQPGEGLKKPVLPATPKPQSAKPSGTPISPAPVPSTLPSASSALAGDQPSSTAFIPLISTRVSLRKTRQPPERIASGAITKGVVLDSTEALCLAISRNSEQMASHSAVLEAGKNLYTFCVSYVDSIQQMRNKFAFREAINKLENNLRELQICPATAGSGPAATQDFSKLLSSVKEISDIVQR
Chain of Bcr/Abl fusion protein (Homo sapiens) (P11274 whole entry, looked up, the tested form may be a part): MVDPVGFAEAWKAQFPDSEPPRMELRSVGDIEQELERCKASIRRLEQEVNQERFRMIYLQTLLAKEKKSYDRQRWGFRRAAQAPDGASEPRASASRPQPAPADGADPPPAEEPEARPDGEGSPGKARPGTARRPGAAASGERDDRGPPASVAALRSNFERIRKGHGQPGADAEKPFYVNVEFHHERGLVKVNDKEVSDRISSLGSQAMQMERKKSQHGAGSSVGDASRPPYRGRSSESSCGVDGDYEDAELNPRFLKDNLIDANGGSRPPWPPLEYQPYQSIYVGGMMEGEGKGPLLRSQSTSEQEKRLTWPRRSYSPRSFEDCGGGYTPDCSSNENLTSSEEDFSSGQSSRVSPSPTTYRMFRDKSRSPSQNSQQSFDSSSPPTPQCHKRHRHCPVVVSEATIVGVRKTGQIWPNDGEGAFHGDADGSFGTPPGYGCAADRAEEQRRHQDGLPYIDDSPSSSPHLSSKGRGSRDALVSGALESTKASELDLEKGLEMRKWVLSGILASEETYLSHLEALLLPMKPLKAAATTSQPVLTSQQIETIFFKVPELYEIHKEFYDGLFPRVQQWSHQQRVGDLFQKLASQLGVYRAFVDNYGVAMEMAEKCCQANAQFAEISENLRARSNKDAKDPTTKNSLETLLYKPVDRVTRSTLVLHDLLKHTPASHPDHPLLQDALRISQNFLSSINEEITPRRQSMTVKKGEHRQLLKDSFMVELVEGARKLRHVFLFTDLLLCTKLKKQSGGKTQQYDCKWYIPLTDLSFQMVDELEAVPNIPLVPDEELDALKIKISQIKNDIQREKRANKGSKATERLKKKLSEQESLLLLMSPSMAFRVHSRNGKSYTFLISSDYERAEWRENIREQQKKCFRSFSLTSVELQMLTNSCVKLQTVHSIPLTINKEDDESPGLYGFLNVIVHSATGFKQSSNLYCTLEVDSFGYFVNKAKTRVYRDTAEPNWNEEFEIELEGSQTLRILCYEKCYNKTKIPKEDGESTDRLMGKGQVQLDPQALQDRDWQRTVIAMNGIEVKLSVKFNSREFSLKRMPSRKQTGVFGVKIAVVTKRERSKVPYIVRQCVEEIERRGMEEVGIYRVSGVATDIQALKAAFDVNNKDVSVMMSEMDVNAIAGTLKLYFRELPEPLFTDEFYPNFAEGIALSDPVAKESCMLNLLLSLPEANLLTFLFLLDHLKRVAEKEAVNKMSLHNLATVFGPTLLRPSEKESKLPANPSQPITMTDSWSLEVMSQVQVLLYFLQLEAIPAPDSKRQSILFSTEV
Summary of the method: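 K562R cells treated 24 h at 10 μM and lysed. 20 μg protein separated on SDS-PAGE, transferred to nitrocellulose and probed with anti-CrkL and anti-pCrkL (1:1,000), then infrared-dye secondary antibody. Densitometry gives pCrkL/CrkL ratio as fold of untreated control. Four experiments in triplicate.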

K-562R [8] = test: Induction of apoptosis in human K562R cells assessed as necrotic cells at 10 uM by Annexin V staining-based flow cytometry (reference value: 0.87%); assay type: functional
K-562R [9] = test: Effect on heme oxygenase 2 mRNA levels in human K562R cells at 10 uM by qRT-PCR method; assay type: functional, cell-based
Summary of the method: (§2)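 K562R cells treated 24 h at 10 μM, rinsed in cold PBS and lysed in Trizol. HO-1 and HO-2 mRNA measured by real-time PCR alongside GAPDH. Mean ± SD, four experiments in triplicate.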

[10] = biological target: T2, Heme oxygenase 1 (Homo sapiens); test: Inhibition of heme oxygenase 1 in human K562R cells assessed as decrease in HO-1 mRNA levels at 10 uM by qRT-PCR method; assay type: cell-based
Summary of the method: as §2

Row | SMILES | IC50 (Heme oxygenase 1) [µM] | inhibition [2] | inhibition [7] | IC50 (K562) [µM] | IC50 (K-562R [1]) [µM] | Activity (K-562R [3]) | Activity (K-562R [4]) [%] | viability at 10 µM (K-562R [5]) [%] | Activity (K-562R [6]) [%] | Activity (Lymphocyte) | Activity (K-562R [8]) [%] | Activity (K-562R [9]) | inhibition [10]
1 | Cc1ccc(OCCCCn2ccnc2)c(C(=O)Nc2ccc(C)c(Nc3nccc(-c4cccnc4)n3)c2)c1 | 0.95 | – | – | 59.5 | 48.6 | – | – | – | – | – | – | – | –
2 | Cc1ccc(NC(=O)c2ccc(OCCCCn3ccnc3)c(Br)c2)cc1Nc1nccc(-c2cccnc2)n1 | 0.92 | – | Active | 12 | 31.8 | – | 2.3 | 83.8 | 13.15 | Non-Toxic | 0.65 | – | –
3 | COc1ccc(C(=O)Nc2ccc(C)c(Nc3nccc(-c4cccnc4)n3)c2)c(OCCCCn2ccnc2)c1 | 61.6 | – | – | 58.9 | 46.6 | – | – | – | – | – | – | – | –
4 | COc1cc(C(=O)Nc2ccc(C)c(Nc3nccc(-c4cccnc4)n3)c2)ccc1OCCCCn1ccnc1 | 56.6 | – | Active | 29.5 | 27.1 | – | 4.4 | 60.4 | 32.3 | Non-Toxic | 2.9 | – | –
5 | Cc1ccc(NC(=O)c2cc(I)ccc2OCCCCn2ccnc2)cc1Nc1nccc(-c2cccnc2)n1 | 38.9 | – | – | 66.5 | 81.7 | – | – | – | – | – | – | – | –
6 | Cc1ccc(NC(=O)c2ccc(CN3CCN(C)CC3)cc2)cc1Nc1nccc(-c2cccnc2)n1 [IMATINIB] | > 100 | Active | – | 1 | 98.8 | inactive | 6.25 | 89.4 | 3.6 | – | 0.79 | – | inactive
7 | Cc1ccc(NC(=O)c2ccc(OCCCCn3ccnc3)c(I)c2)cc1Nc1nccc(-c2cccnc2)n1 | 74.9 | – | Active | 32.5 | 52.4 | – | – | – | – | – | – | – | –
8 | Cc1ccc(NC(=O)c2cccc(OCCCCn3ccnc3)c2)cc1Nc1nccc(-c2cccnc2)n1 | 38.5 | – | – | 74.6 | 63.4 | – | – | – | – | – | – | – | –

Now from value to molecule, other results behind:

Row | IC50 (Heme oxygenase 1) [µM] | inhibition [2] | inhibition [7] | SMILES | IC50 (K562) [µM] | IC50 (K-562R [1]) [µM] | Activity (K-562R [3]) | Activity (K-562R [4]) [%] | viability at 10 µM (K-562R [5]) [%] | Activity (K-562R [6]) [%] | Activity (Lymphocyte) | Activity (K-562R [8]) [%] | Activity (K-562R [9]) | inhibition [10]
9 | 15.1 | – | – | Cc1ccc(NC(=O)c2ccc(I)cc2OCCCCn2ccnc2)cc1Nc1nccc(-c2cccnc2)n1 | 57.4 | 51.8 | – | – | – | – | – | – | – | –
10 | – | Active | – | Brc1cccc(OCCCCn2ccnc2)c1 | 68.3 | 81.7 | Active | – | – | – | – | – | – | –
11 | – | Active | – | Ic1ccc(OCCCCn2ccnc2)cc1 | 69.1 | 84.4 | Active | – | – | – | – | – | – | –
12 | 28.6 | Active | Active | Cc1ccc(NC(=O)c2cc(Br)cc(OCCCCn3ccnc3)c2)cc1Nc1nccc(-c2cccnc2)n1 | 6.5 | 19.1 | Active | 1.55 | 41.2 | 47.6 | Non-Toxic | 9.65 | inactive | –
13 | 15.1 | Active | Active | COc1ccc(C(=O)Nc2ccc(C)c(Nc3nccc(-c4cccnc4)n3)c2)cc1OCCCCn1ccnc1 | 10.1 | 18.7 | Active | 5.4 | 51.3 | 39.5 | Non-Toxic | 3.85 | inactive | –
14 | 66.2 | – | – | Cc1ccc(NC(=O)c2ccc(OCCCCn3ccnc3)cc2)cc1Nc1nccc(-c2cccnc2)n1 | 49.9 | 99.4 | – | – | – | – | – | – | – | –
15 | 28 | – | – | Cc1ccc(NC(=O)c2ccccc2OCCCCn2ccnc2)cc1Nc1nccc(-c2cccnc2)n1 | 47.5 | 83.4 | – | – | – | – | – | – | – | –
16 | 0.95 | – | Active | Cc1ccc(NC(=O)c2ccc(Br)cc2OCCCCn2ccnc2)cc1Nc1nccc(-c2cccnc2)n1 | 66.1 | 44.6 | – | – | – | – | – | – | – | –
17 | > 100 | – | – | Cc1ccc(N)cc1Nc1nccc(-c2cccnc2)n1 | – | – | – | – | – | – | – | – | – | –
18 | 4.03 | – | Active | Cc1ccc(NC(=O)c2ccc([N+](=O)[O-])c(OCCCCn3ccnc3)c2)cc1Nc1nccc(-c2cccnc2)n1 | 25 | 47.6 | – | 2.15 | 82.4 | 14.2 | Non-Toxic | 1.25 | – | –

— ChEMBL document CHEMBL4265959, “Targeting heme Oxygenase-1 with hybrid compounds to overcome Imatinib resistance in chronic myeloid leukemia cell lines” (Eur J Med Chem, 2018)
